Measured values as given in ChEMBL document CHEMBL4020830, “Design, Synthesis, and Evaluation of a Novel Series of Indole Sulfonamide Peroxisome Proliferator Activated Receptor (PPAR) α/γ/δ Triple Activators: Discovery of Lanifibranor, a New Antifibrotic Clinical Candidate” (J Med Chem, 2018).

How the values were obtained:
[1] = test system: Rattus norvegicus; assay: Toxicity in Sprague-Dawley rat assessed as increase in heart weight at 30 mg/kg for 6 weeks; format: organism-based; details: in vivo, 1008 h
[2] = test system: Rattus norvegicus; assay: Toxicity in Sprague-Dawley rat assessed as increase in plasma volume at 100 mg/kg for 4 weeks by evans blue dye based assay; format: organism-based; details: in vivo, 672 h
Summary of the method: (§1)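 Sprague-Dawley rats were treated at 100 and 1000 mg/kg. Hematocrit and plasma volume were assessed after 4 weeks of treatment and heart weight after 6 weeks. Each was compared with the control group by one-way ANOVA followed by Dunnett's test.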

[3] = test system: Rattus norvegicus; assay: Toxicity in Sprague-Dawley rat assessed as increase in heart weight at 100 mg/kg for 6 weeks; format: organism-based; details: in vivo, 1008 h; summary of the method: as §1
[4] = test system: Rattus norvegicus; assay: Toxicity in Sprague-Dawley rat assessed as reduction in hematocrit level at 100 mg/kg for 4 weeks; format: organism-based; details: in vivo, 672 h; summary of the method: as §1
[5] = AUC (infinity) in C57Bl6 mouse at 10 mg/kg, po administered as single oral dose; format: ADME, organism-based; details: in vivo
Summary of the method: (§2)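 Single oral dose of 10 mg/kg in methyl cellulose vehicle given to C57Bl6 mice. Plasma was sampled over a 24 h period. […]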

[6] = Tmax in C57Bl6 mouse at 10 mg/kg, po administered as single oral dose; format: ADME, organism-based; details: in vivo; summary of the method: as §2
[7] = biological target: T1, Peroxisome proliferator-activated receptor delta (Homo sapiens) (UniProt Q03181); assay: Transactivation of human GAL4-fused PPARdelta LBD expressed in African green monkey COS7 cells co-expressing 5Gal4 pGL3 TK Luc after overnight incubation by luciferase reporter gene assay relative to GW501516; format: cell-based
T1 sequence (whole entry): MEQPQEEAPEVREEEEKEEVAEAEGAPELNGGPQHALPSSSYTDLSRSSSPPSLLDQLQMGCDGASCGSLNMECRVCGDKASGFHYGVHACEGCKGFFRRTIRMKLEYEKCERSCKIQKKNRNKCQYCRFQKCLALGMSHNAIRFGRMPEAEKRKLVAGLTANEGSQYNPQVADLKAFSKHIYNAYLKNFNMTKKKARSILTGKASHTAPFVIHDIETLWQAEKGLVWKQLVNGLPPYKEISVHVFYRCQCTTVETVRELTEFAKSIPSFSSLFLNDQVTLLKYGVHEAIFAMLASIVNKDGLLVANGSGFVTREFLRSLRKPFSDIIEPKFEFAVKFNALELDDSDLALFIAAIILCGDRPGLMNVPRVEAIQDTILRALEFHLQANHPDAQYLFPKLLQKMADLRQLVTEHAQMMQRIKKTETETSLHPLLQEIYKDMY
Summary of the method: (§3)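 Cell-based Gal-4 transactivation assay in COS-7 cells transfected with PPARα, PPARδ or PPARγ ligand-binding domain. EC50 and Emax were derived, with Emax as maximum activation in percent of control. EC50s are means of at least two independent experiments performed in triplicate.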

[8] = biological target: T2, Peroxisome proliferator-activated receptor delta (Homo sapiens, UniProt Q03181); assay: Transactivation of human GAL4-fused PPARdelta LBD expressed in African green monkey COS7 cells co-expressing 5Gal4 pGL3 TK Luc after overnight incubation by luciferase reporter gene assay; format: cell-based; summary of the method: as §3
T2 sequence (Q03181 whole entry): T1 sequence (whole entry)

[9] = biological target: T3, Peroxisome proliferator-activated receptor alpha (Homo sapiens) (UniProt Q07869); assay: Transactivation of human GAL4-fused PPARalpha LBD expressed in African green monkey COS7 cells co-expressing 5Gal4 pGL3 TK Luc after overnight incubation by luciferase reporter gene assay relative to fenofibric acid; format: cell-based; summary of the method: as §3
T3 sequence (whole entry): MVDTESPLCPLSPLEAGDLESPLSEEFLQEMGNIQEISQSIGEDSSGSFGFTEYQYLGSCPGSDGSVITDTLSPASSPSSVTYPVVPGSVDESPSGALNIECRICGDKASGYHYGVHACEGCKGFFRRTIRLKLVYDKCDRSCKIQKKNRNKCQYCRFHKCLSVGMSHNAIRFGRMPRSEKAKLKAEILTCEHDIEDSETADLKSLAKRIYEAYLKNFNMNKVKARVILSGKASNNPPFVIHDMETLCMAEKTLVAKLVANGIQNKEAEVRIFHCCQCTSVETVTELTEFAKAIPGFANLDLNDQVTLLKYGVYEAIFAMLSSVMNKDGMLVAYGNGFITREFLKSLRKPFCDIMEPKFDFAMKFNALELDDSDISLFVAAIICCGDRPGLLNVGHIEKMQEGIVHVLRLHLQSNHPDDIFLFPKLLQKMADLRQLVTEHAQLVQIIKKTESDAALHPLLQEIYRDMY

[10] = biological target: T4, Peroxisome proliferator-activated receptor gamma (Homo sapiens) (UniProt P37231); assay: Transactivation of human GAL4-fused PPARgamma LBD expressed in African green monkey COS7 cells co-expressing 5Gal4 pGL3 TK Luc after overnight incubation by luciferase reporter gene assay relative to rosiglitazone; format: cell-based; summary of the method: as §3
T4 sequence (whole entry): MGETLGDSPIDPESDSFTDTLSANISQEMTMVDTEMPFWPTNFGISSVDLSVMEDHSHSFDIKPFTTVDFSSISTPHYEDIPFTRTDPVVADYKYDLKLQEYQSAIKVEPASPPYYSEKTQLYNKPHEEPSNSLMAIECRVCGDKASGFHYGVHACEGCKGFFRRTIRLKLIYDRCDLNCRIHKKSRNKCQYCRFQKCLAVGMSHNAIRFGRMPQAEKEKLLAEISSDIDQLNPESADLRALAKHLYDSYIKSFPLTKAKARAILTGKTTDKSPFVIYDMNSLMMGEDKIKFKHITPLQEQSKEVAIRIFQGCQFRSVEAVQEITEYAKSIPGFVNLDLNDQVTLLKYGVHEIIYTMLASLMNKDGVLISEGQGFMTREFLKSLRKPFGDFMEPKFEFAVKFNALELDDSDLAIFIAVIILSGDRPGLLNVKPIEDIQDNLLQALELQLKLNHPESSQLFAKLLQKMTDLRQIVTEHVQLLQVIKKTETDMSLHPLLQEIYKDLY

[11] = biological target: T5, Peroxisome proliferator-activated receptor alpha (Homo sapiens, UniProt Q07869); assay: Transactivation of human GAL4-fused PPARalpha LBD expressed in African green monkey COS7 cells co-expressing 5Gal4 pGL3 TK Luc after overnight incubation by luciferase reporter gene assay; format: cell-based; summary of the method: as §3
T5 sequence (Q07869 whole entry): T3 sequence (whole entry)

[12] = biological target: T6, Peroxisome proliferator-activated receptor gamma (Homo sapiens, UniProt P37231); assay: Transactivation of human GAL4-fused PPARgamma LBD expressed in African green monkey COS7 cells co-expressing 5Gal4 pGL3 TK Luc after overnight incubation by luciferase reporter gene assay; format: cell-based; summary of the method: as §3
T6 sequence (P37231 whole entry): T4 sequence (whole entry)

[13] = Cmax in C57Bl6 mouse at 10 mg/kg, po administered as single oral dose; format: ADME, organism-based; details: in vivo; summary of the method: as §2
[14] = test system: Rattus norvegicus; assay: Toxicity in Sprague-Dawley rat assessed as increase in plasma volume at 10 mg/kg for 4 weeks by evans blue dye based assay; format: organism-based; details: in vivo, 672 h
[15] = test system: Rattus norvegicus; assay: Toxicity in Sprague-Dawley rat assessed as reduction in hematocrit level at 10 mg/kg for 4 weeks; format: organism-based; details: in vivo, 672 h
[16] = test system: Rattus norvegicus; assay: Toxicity in Sprague-Dawley rat assessed as increase in heart weight at 10 mg/kg for 6 weeks; format: organism-based; details: in vivo, 1008 h

For `CN(CCOc1ccc(CC2SC(=O)NC2=O)cc1)c1ccccn1` (stereo unspecified) [ROSIGLITAZONE], the Activity [1] was “Toxic”.
For `COc1ccc(OC(=O)N(CC(=O)O)Cc2ccc(OCCc3nc(-c4ccccc4)oc3C)cc2)cc1` [MURAGLITAZAR], the Activity [2] was “Toxic”, the Activity [3] was “Toxic” and the Activity [4] was “Toxic”.
`O=C(O)CCCc1cc2cc(Cl)ccc2n1S(=O)(=O)c1ccccc1` gave an AUC(0-inf) [5] of 51100 ng·h/mL, a Tmax [6] of 1 h and an Emax [7] of 46%. It also gave an EC50 [8] of 645 nM, an Emax [9] of 51% and an Emax [10] of 46%. For the same compound, the EC50 [11] was 956 nM, the EC50 [12] was 284 nM and the Cmax [13] was 11800 ng/mL.
For `CCO[C@@H](Cc1ccc(OCCc2ccc(OS(C)(=O)=O)cc2)cc1)C(=O)O` [TESAGLITAZAR], the Activity [14] was “Toxic”, the Activity [15] was “Toxic” and the Activity [16] was “Toxic”.
